# Results gathered from unrelated publications.
# Compare with care: the assays were run in different laboratories.
# Target: Mitotic checkpoint serine/threonine-protein kinase BUB1 (BUB1, Homo sapiens, UniProt O43683)
Compound,effect on,technique,tested at,remaining binding [%]
N[C@H]1CCN(c2nccc(-c3cnn4ncccc34)n2)C1,binding,,1 µM,97
FC(F)(F)Oc1cccc(-c2cnc3ccc(-c4ccncc4)nn23)c1,cell-free assay,competition with immobilised ligand,5 µM,13
C[C@@]1(Cc2ccc(C#N)cc2)C(=O)N(c2cc(Cl)cc(Cl)c2)c2ncc(C(=O)NC3(c4nc(C5CCC5)no4)CC3)n21,cell-free assay,competition with immobilised ligand,1 µM,100
COc1cnc(Nc2cccc(S(N)(=O)=O)c2)nc1N1CCN(c2ccccc2)CC1,binding,competition with immobilised ligand,1 µM,69
c1cnn2ncc(-c3ccnc(N4CCC45COC5)n3)c2c1,binding,,1 µM,46
CNC(=O)[C@@H]1CC[C@@H](n2c(-c3ccc4cnccc4c3)nc3ccc(C(=O)NCc4cccc(C(N)=O)c4)cc32)C1,binding,competition with immobilised ligand,1 µM,100
CN(C)CC#Cc1ccc(OCCCc2sc(N3CCc4cccc(C(=O)Nc5nc6ccccc6s5)c4C3)nc2C(=O)O)c(F)c1,cell-free assay,competition with immobilised ligand,1 µM,81
C[C@@H](c1ccc(-n2cnc3c(N)ncnc32)cc1)N1CCc2nn(C)c(Cc3ccccc3)c2C1=O,binding,competition with immobilised ligand,0.1 µM,91
O=C(c1ccc(Nc2nccc(-c3cc4ccccc4s3)n2)cc1)N1CCC(N2CCCC2)CC1,binding,competition with immobilised ligand,1 µM,45
Cc1cnn2ncc(-c3ccnc(N(C)C)n3)c2c1,binding,,1 µM,63
CCCCN(CCCC)C(=O)CN1C[C@H](c2cc(OC)c3c(c2)OCO3)[C@@H](C(=O)O)[C@@H]1CC(C)(C)CCC,cell-free assay,competition with immobilised ligand,1 µM,75.4
F[C@@H]1CCN(c2nccc(-c3cnn4ncccc34)n2)C1,binding,,1 µM,72
C=CC(=O)N1CCC(C(=O)NCC(=O)N2CCN(c3nc(-c4cnc(N)nc4C(F)F)nc(N4CCOCC4)n3)CC2)CC1,binding,competition with immobilised ligand,1 µM,77
C[C@@H]1CCN(c2nccc(-c3cnn4ncccc34)n2)C1,binding,,1 µM,71
COc1ncc2cc3ccccc3nc2c1C#N,cell-free assay,competition with immobilised ligand,5 µM,92
CCOCCn1cc(C(=O)Nc2ccc(-n3nc(-c4cccnc4)cc3C(F)(F)F)cn2)ccc1=O,cell-free assay,competition with immobilised ligand,1 µM,79
Cc1cnc(Nc2ccc(C(=O)N3CCC(N4CCCC4)CC3)cc2)nc1-c1cc2ccccc2s1,binding,competition with immobilised ligand,1 µM,39
CN([C@@H]1CCc2c(CC(=O)O)c3ccccc3n2C1)S(=O)(=O)c1ccc(F)cc1,cell-free assay,competition with immobilised ligand,1 µM,79
CN(CCCC(F)(F)F)c1nccc(-c2cnn3ncccc23)n1,binding,,1 µM,91
O=C(NCCCN1CCOCC1)c1ccc(Nc2nccc(-c3cc4ccccc4s3)n2)cc1,binding,competition with immobilised ligand,1 µM,72
CCc1ccccc1C(=O)Nc1n[nH]c2c(C)c(F)c(C3C(C#N)=C(C)N(C)C(C)=C3C#N)cc12,cell-free assay,competition with immobilised ligand,1 µM,100
O=C(Nc1c[nH]nc1C(=O)NC1CCNCC1)c1cc(F)cc(F)c1,binding,competition with immobilised ligand,1 µM,100
